# From ChEMBL document CHEMBL1122333, “Synthesis and biological activities of the Z isomers of carbapenem antibiotics” (J Med Chem, 1983)
# How the values were obtained:
# [1] = tested on: Escherichia coli; assay: Tested for inhibition of intraperitoneal infection against Escherichia coli O-111; type: functional
# How it was run: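 Protection assay run in Slc:ICR mice. ED50 was calculated by the Reed and Muench method from survival recorded 5 days after infection.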
# [2] = (§1) Half-life of 10% mouse kidney homogenate is tested; type: ADME; conditions: 10% mouse kidney homogenate
# How it was run: (§2)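 Carbapenem at 50 μg/mL incubated in 10% mouse kidney homogenate at 30 °C to assess stability to mouse renal enzyme(s).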
# [3] = tested on: Escherichia coli; assay: Tested for minimum inhibitory concentration against Escherichia coli O-111; type: functional
# How it was run: (§3)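 MIC by agar dilution on Trypticase soy agar. Inoculum was one loopful of a 10^8 cfu/mL bacterial suspension.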
# [4] = tested on: Proteus vulgaris; assay: Tested for minimum inhibitory concentration against Proteus vulgaris IFO 3988; type: functional; how it was run: as §3
# [5] = tested on: Pseudomonas aeruginosa; assay: Tested for minimum inhibitory concentration against Pseudomonas aeruginosa IFO 3455; type: functional
# How it was run: (§4)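 Agar dilution MIC on Trypticase soy agar. Each plate was inoculated with one loopful of a 10^8 cfu/mL bacterial suspension.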
# [6] = tested on: Acinetobacter calcoaceticus; assay: Minimum inhibitory concentration against Acinetobacter calcoacet IFO 13006; type: functional; how it was run: as §3
# [7] = tested for minimum inhibitory concentration against […] 12486 on ampicillin at a concentration of 0.1 ug/mL into the agar plate; type: functional
# [8] = tested on: Serratia marcescens; assay: beta-lactamase inhibitory activity of the 5,6-cis-carbapenem antibiotic on cephalosporinase against Serratia marcescens TN81; type: functional, organism-based, serratia marcesc; conditions: for IC50: Serratia marcescens, read-out: I50
# [9] = tested on: Klebsiella pneumoniae; assay: Tested for beta-lactamase inhibitory activity of the 5,6-cis-carbapenem antibiotic on penicillinase against Klebsiella pneumoniae TN1698; type: functional, organism-based; conditions: for IC50: Klebsiella pneumoniae, read-out: I50
# [10] = tested on: Proteus vulgaris; assay: Minimum inhibitory concentration against Proteus vulgaris GN4815 on cefotiam at a concentration of 0.1 ug/mL into the agar plate
# [11] = tested on: Klebsiella pneumoniae; assay: Tested for minimum inhibitory concentration against Klebsiella pneumoniae TN1655 on ampicillin at a concentration of 0.1 ug/mL into the agar plate; type: functional
# [12] = tested on: Staphylococcus aureus; assay: Tested for beta-lactamase inhibitory activity of the 5,6-cis-carbapenem antibiotic on penicillinase against Staphylococcus aureus 1840; type: functional, organism-based; conditions: read-out: I50
# [13] = tested on: Proteus vulgaris; assay: beta-lactamase inhibitory activity of the 5,6-cis-carbapenem antibiotic on cephalosporinase against Proteus vulgaris GN4413; type: functional, organism-based; conditions: for IC50: Proteus vulgaris, read-out: I50
# [14] = tested on: Staphylococcus aureus; assay: Tested for minimum inhibitory concentration against Staphylococcus aureus 1840 on ampicillin at a concentration of 0.1 ug/mL into the agar plate; type: functional
# [15] = tested on: Serratia marcescens; assay: Tested for minimum inhibitory concentration against Serratia marcescens 12648 on cefotiam at a concentration of 0.1 ug/mL into the agar plate
# [16] = tested on: Enterobacter cloacae; assay: Tested for minimum inhibitory concentration against […] IFO 12937; type: functional; how it was run: as §4
# [17] = tested on: Staphylococcus aureus; assay: Tested for minimum inhibitory concentration against Staphylococcus aureus 308 A-1; type: functional; how it was run: as §4
# [18] = tested on: Escherichia coli; assay: Tested for minimum inhibitory concentration against Escherichia coli T-7; type: functional; how it was run: as §4
# [19] = tested on: Morganella morganii; assay: Tested for minimum inhibitory concentration against […] IFO 3168; type: functional; how it was run: as §4
# [20] = tested on: Citrobacter freundii; assay: Tested for minimum inhibitory concentration against […] IFO 12681; type: functional; how it was run: as §4
# [21] = tested on: Proteus mirabilis; assay: Tested for minimum inhibitory concentration against […] IFO 3849; type: functional; how it was run: as §4
# [22] = tested on: Klebsiella pneumoniae; assay: Tested for minimum inhibitory concentration against Klebsiella pneumoniae DT; type: functional; how it was run: as §4
# [23] = tested on: Serratia marcescens; assay: Tested for minimum inhibitory concentration against Serratia marcescens IFO 12648; type: functional; how it was run: as §4
# [24] = organism: Mus musculus; assay: as §1; type: ADME; conditions: in vitro; how it was run: as §2
# [25] = tested on: Proteus vulgaris; assay: Tested for minimum inhibitory concentration against Proteus vulgaris GN4815 on cefotiam at a concentration of 0.1 ug/mL into the agar plate
# [26] = tested on: Proteus vulgaris; assay: tested for minimum inhibitory concentration against Proteus vulgaris GN4815 on cefotiam at a concentration of 0.1 ug/mL into the agar plate
# [27] = tested on: Klebsiella pneumoniae; assay: Tested for minimum inhibitory concentration against Klebsiella pneumoniae TN1655 on ampicillin at a concentration of 0.1 ug/mL into the agar plate
# [28] = Escherichia coli, ip, read-out: ED50
# [29] = Pseudomonas aeruginosa, IFO 3455, read-out: MIC
# [30] = Acinetobacter calcoaceticus, IFO 13006, read-out: MIC
half-life [2] [min],IC50 [8] [ng/mL],IC50 [9] [ng/mL],MIC [10] [µg/mL],MIC [11] [µg/mL],IC50 [12] [µg/mL],IC50 [13] [ng/mL],MIC [14] [µg/mL],MIC [15] [µg/mL],SMILES,"ED50 [1, 28] [mg/kg]",other results
12,,,,,,,,,CC(=O)N/C=C/SC1=C(C(=O)[O-])N2C(=O)[C@@H](C(C)O)[C@H]2C1.[Na+] (some centres undefined),> 50,"MIC ([3]; Escherichia coli, read-out: MIC): 0.39 µg/mL; MIC ([4]; Proteus vulgaris, IFO 3988, read-out: MIC): 3.13 µg/mL; MIC [5, 29]: 100 µg/mL; MIC [6, 30]: 3.13 µg/mL"
7,,,,,,,,,CC(=O)N/C=C/SC1=C(C(=O)[O-])N2C(=O)[C@@H](C(C)(C)OS(=O)(=O)[O-])[C@H]2C1.[Na+].[Na+],> 50,
42,1,1.8,1.56,25,0.014,0.35,,,CC(=O)N/C=C\SC1=C(C(=O)[O-])N2C(=O)[C@@H](C(C)OS(=O)(=O)[O-])[C@H]2C1.[Na+].[Na+] (some centres undefined),> 50,MIC [7]: 12.5 µg/mL
,0.34,0.08,50,,0.0034,0.16,50,25,CC(=O)N/C=C\[S+]([O-])C1=C(C(=O)[O-])N2C(=O)[C@@H](C(C)OS(=O)(=O)[O-])[C@H]2C1.[Na+].[Na+] (some centres undefined),,
,0.78,80,,,0.54,2.8,,,CC(=O)N/C=C/[S+]([O-])C1=C(C(=O)[O-])N2C(=O)[C@@H](C(C)(C)O)[C@H]2C1.[Na+] (stereo in doubt; 20),28.1,MIC [16]: 25 µg/mL; MIC [17]: 3.13 µg/mL; MIC [18]: 25 µg/mL; MIC [19]: 25 µg/mL; MIC [20]: 3.13 µg/mL; MIC [21]: 12.5 µg/mL; MIC [4]: 12.5 µg/mL; MIC [5]: 25 µg/mL; MIC [6]: 12.5 µg/mL
,,,,,,,,,CC(=O)N/C=C/[S+]([O-])C1=C(C(=O)[O-])N2C(=O)[C@@H](C(C)(C)O)[C@H]2C1.[Na+] (stereo in doubt; 2),,ED50 [1]: 20 mg/kg; MIC [3]: <0.1 µg/mL; MIC [20]: 0.2 µg/mL; MIC [4]: 3.13 µg/mL
,,,,,0.59,,,,CC(=O)N/C=C\[S+]([O-])C1=C(C(=O)[O-])N2C(=O)[C@@H](C(C)(C)O)[C@H]2C1.[Na+] (stereo in doubt; 22),,MIC [22]: 12.5 µg/mL; MIC [16]: 50 µg/mL; I50 [8]: 3.3 ng/mL; I50 [9]: 110 ng/mL; MIC [17]: 3.13 µg/mL; MIC [23]: 25 µg/mL; MIC [18]: 25 µg/mL; T1/2 [24]: > 250 min; MIC [19]: 100 µg/mL; MIC [20]: 12.5 µg/mL; MIC [21]: 50 µg/mL; MIC [4]: 100 µg/mL; I50 [13]: 14 ng/mL
8,,,,,,,,,CC(=O)N/C=C/SC1=C(C(=O)[O-])N2C(=O)[C@@H](C(C)(C)O)[C@H]2C1.[Na+],> 50,
37,,5.2,1.56,6.25,0.21,0.37,,6.25,CC(=O)N/C=C/[S+]([O-])C1=C(C(=O)[O-])N2C(=O)[C@@H](C(C)(C)OS(=O)(=O)[O-])[C@H]2C1.[Na+].[Na+] (some centres undefined),> 100,"I50 [8]: 55 ng/mL; MIC ([23]; Serratia marcescens, IFO 12648, read-out: MIC): 12.5 µg/mL"
21,,,,,,,,,CC(=O)N/C=C/SC1=C(C(=O)[O-])N2C(=O)[C@@H](C(C)OS(=O)(=O)[O-])[C@H]2C1.[Na+].[Na+] (some centres undefined),> 50,"MIC [5, 29]: 3.13 µg/mL"
,,,,3.13,,,6.25,12.5,CC(=O)N/C=C\[S+]([O-])C1=C(C(=O)[O-])N2C(=O)[C@@H](C(C)(C)O)[C@H]2C1.[Na+] (stereo in doubt; 11),,"MIC [22]: 3.13 µg/mL; I50 [8]: 0.34 ng/mL; I50 [9]: 3.8 ng/mL; MIC [23]: 3.13 µg/mL; MIC [19]: 12.5 µg/mL; MIC [3]: <0.1 µg/mL; MIC [21]: 12.5 µg/mL; MIC [4]: 25 µg/mL; MIC [6, 30]: 50 µg/mL; I50 [13]: 1.1 ng/mL"
40,1.1,320,,100,0.065,1500,1.56,25,CC(=O)[N-]/C=C/SC1=C(C(=O)[O-])N2C(=O)[C@@H](C(C)O)[C@H]2C1.[Na+].[Na+] (some centres undefined),17.7,MIC [25]: 400 µg/mL
,0.29,2.4,,,0.00055,19,6.25,,CC(=O)N/C=C\[S+]([O-])C1=C(C(=O)[O-])N2C(=O)[C@@H](C(C)O)[C@H]2C1.[Na+] (some centres undefined),,MIC [26]: 400 µg/mL; MIC [27]: 100 µg/mL
19,51,28,1.56,50,1,3.8,50,25,CC(=O)N/C=C\SC1=C(C(=O)[O-])N2C(=O)[C@@H](C(C)(C)OS(=O)(=O)[O-])[C@H]2C1.[Na+].[Na+],> 50,
,18,1,0.78,3.13,0.24,0.55,50,12.5,CC(=O)N/C=C\[S+]([O-])C1=C(C(=O)[O-])N2C(=O)[C@@H](C(C)(C)OS(=O)(=O)[O-])[C@H]2C1.[Na+].[Na+] (some centres undefined),> 50,
19,5.3,220,25,100,,17,12.5,12.5,CC(=O)N/C=C\SC1=C(C(=O)[O-])N2C(=O)[C@@H](C(C)(C)O)[C@H]2C1.[Na+],> 50,
